According to ChEMBL document CHEMBL4118256, “Second Generation of Mannich Base-Type Derivatives with in Vivo Activity against Trypanosoma cruzi” (J Med Chem, 2018):
Activity calls are given as the source filed them. The rule behind the calls is not given here.

Assays:
[1] = Selectivity index, ratio of IC50 for African green monkey Vero cells to IC50 for Trypanosoma cruzi TINF/CH/1956/Tulahuen DTU 6 epimastigotes; type: toxicity; conditions: read-out: Ratio IC50
How it was run: (§1)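 SI is Vero IC50 divided by the IC50 for the stated parasite form. For Vero cytotoxicity, cells were seeded at 1.25×10^4 mL^-1 with compounds at 1000–1 µM, incubated 48 h, then given resazurin for a further 24 h (72 h total), with absorbance read at 570/600 nm. Triplicate, four determinations.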

[2] = molecular target: T1, Superoxide dismutase (Trypanosoma cruzi (strain CL Brener)) (UniProt Q4DCQ3); assay: Inhibition of Trypanosoma cruzi MHOM/Pe/2011/Arequipa DTU 5 epimastigotes Fe-SOD at 50 uM by UV-Visible spectrophotometric method relative to control
T1 sequence (whole entry): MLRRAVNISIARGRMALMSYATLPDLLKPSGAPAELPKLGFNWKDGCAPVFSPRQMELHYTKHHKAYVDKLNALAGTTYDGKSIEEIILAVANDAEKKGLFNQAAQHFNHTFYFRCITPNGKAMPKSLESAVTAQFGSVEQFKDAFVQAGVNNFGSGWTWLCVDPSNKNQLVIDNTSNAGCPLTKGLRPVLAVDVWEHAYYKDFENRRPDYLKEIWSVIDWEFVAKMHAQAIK
How it was run: (§2)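 SOD activity of parasite Fe-SOD and human CuZn-SOD was measured spectrophotometrically by the Beyer and Fridovich method, with compounds at 1–100 µM. Values are averages of three rate determinations; IC50 was obtained by linear regression and differences were tested by Newman-Keuls.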

Mus musculus [3] = assay: (§3) Hepatotoxicity in Balb/c mouse infected with Trypanosoma cruzi MHOM/Pe/2011/Arequipa DTU 5 trypamastigotes assessed as change in alkaline phosphatase level at […], po once daily for 5 consecutive days starting from day 75 post infection measured on day 127 post infection by biochemical analysis relative to control; type: toxicity, organism-based; conditions: in vivo
How it was run: (§4)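 Serum clinical chemistry in Arequipa-infected female BALB/c mice. Oral 20 mg·kg-1 per day for 5 days, started day 10 or day 75 pi. Samples taken at day 16 pi or day 81 pi, and on necropsy day. Markers: CK-MB and LDH (U/L), AST, ALT and alkaline phosphatase (U/L), total bilirubin. Results scored relative to infected untreated controls; uninfected reference n = 15.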

Mus musculus [4] = assay: Toxicity in Balb/c mouse assessed as reduction in body mass at […], po once daily for 5 consecutive days starting from day 10 post infection relative to control; type: organism-based; design: scale not given: the % may be the effect or the level left; conditions: in vivo
How it was run: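 Infected female BALB/c mice, six per group, received oral doses of 20 mg·kg^-1/day for 5 consecutive days (total 100 mg·kg^-1) in 5% DMSO/0.5% HPMC vehicle, from day 10 or day 75 pi. Body mass and deaths were monitored during and after treatment.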

Mus musculus [5] = assay: Cardiotoxicity in Balb/c mouse infected with Trypanosoma cruzi MHOM/Pe/2011/Arequipa DTU 5 trypamastigotes assessed as change in serum LDH level at 100 mg/kg, po once daily for 5 consecutive days starting from day 10 post infection measured on day 127 post infection by biochemical analysis relative to control; type: toxicity, organism-based; conditions: in vivo
Trypanosoma cruzi [6] = assay: Antitrypanosomal activity against Trypanosoma cruzi MHOM/Pe/2011/Arequipa DTU 5 trypamastigotes infected in Balb/c mouse assessed as reduction in splenomegaly at 100 mg/kg, po once daily for 5 consecutive days starting from day 10 post infection measured on day 127 post infection relative to control; type: functional; design: scale not given: the % may be the effect or the level left
Trypanosoma cruzi [7] = assay: Antitrypanosomal activity against Trypanosoma cruzi MHOM/Pe/2011/Arequipa DTU 5 trypamastigotes infected in Balb/c mouse assessed as reduction in Ig-G level in serum at 100 mg/kg, po once daily for 5 consecutive days starting from day 75 post infection measured on day 81 post infection by ELISA; type: functional, organism-based
[8] = Selectivity index, ratio of IC50 for African green monkey Vero cells to IC50 for Trypanosoma cruzi MHOM/Pe/2011/Arequipa DTU 5 epimastigotes; type: toxicity; conditions: read-out: Ratio IC50; how it was run: as §1
Mus musculus [9] = assay: Hepatotoxicity in Balb/c mouse infected with Trypanosoma cruzi MHOM/Pe/2011/Arequipa DTU 5 trypamastigotes assessed as change in alkaline phosphatase level at 100 mg/kg, po once daily for 5 consecutive days starting from day 10 post infection measured on day 127 post infection by biochemical analysis relative to control; type: toxicity, organism-based; conditions: in vivo
Trypanosoma cruzi [10] = assay: Antitrypanosomal activity against Trypanosoma cruzi MHOM/Pe/2011/Arequipa DTU 5 epimastigotes assessed as effect on parasite glycolytic pathway by measuring reduction in pyruvate excretion at IC25 after 72 hrs by 1H NMR method; type: functional, organism-based
How it was run: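 Arequipa epimastigotes exposed at IC25 for 72 h alongside an untreated control. Excreted catabolites were analysed by 1H NMR, and each peak is reported as % variation versus the control. Three separate determinations.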

Trypanosoma cruzi [11] = assay: Antitrypanosomal activity against Trypanosoma cruzi MHOM/Pe/2011/Arequipa DTU 5 trypamastigotes infected in Balb/c mouse assessed as reduction in Ig-G level in serum at 100 mg/kg, po pretreated once daily for 5 consecutive days starting from day 10 post infection followed by cyclophosphamide-induced immunosuppression on day 100 post infection every 4 days for a maximum of 3 doses measured on day 127 post infection by ELISA; type: functional, organism-based
Trypanosoma cruzi [12] = assay: Trypanocidal activity against Trypanosoma cruzi TINF/CH/1956/Tulahuen DTU 6 epimastigotes after 48 hrs by resazurin dye based assay; type: functional, organism-based; conditions: TINF/CH/1956/Tulahuen DTU 6, 48 h
How it was run: (§5)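 Exponential-phase epimastigotes were seeded at 5×10^5 mL^-1 with compounds at 100–0.2 µM (DMSO 0.01% v/v) at 28 °C. After 48 h, resazurin was added for another 24 h. SDS was then added and absorbance read at 570 and 600 nm.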

Trypanosoma cruzi [13] = assay: Trypanocidal activity against Trypanosoma cruzi MHOM/Pe/2011/Arequipa DTU 5 epimastigotes after 48 hrs by resazurin dye based assay; type: functional, organism-based; conditions: MHOM/Pe/2011/Arequipa DTU 5, 48 h; how it was run: as §5
Trypanosoma cruzi [14] = assay: Trypanocidal activity against Trypanosoma cruzi MHOM/Pe/2011/Arequipa DTU 5 trypamastigotes derived from infected Balb/c albino mouse after 24 hrs by resazurin dye based assay; type: functional, organism-based; conditions: MHOM/Pe/2011/Arequipa DTU 5, 24 h
How it was run: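 Bloodstream trypomastigotes taken from mice at peak parasitaemia were seeded at 2×10^6 mL^-1 in RPMI with 10% FBS. Compounds were added at 50–0.2 µM and incubated 24 h at 37 °C, 5% CO2, then with resazurin for 4 h. SDS was added and absorbance read at 570/600 nm. IC50 was fitted; triplicate, four separate determinations.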

Trypanosoma cruzi [15] = assay: Antitrypanosomal activity against Trypanosoma cruzi MHOM/Pe/2011/Arequipa DTU 5 epimastigotes assessed as reduction in mitochondrial membrane potential at IC25 after 72 hrs by Rho123 staining based flow cytometry relative to control; type: functional; design: scale not given: the % may be the effect or the level left
How it was run: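 Arequipa epimastigotes were exposed at IC25 for 72 h, then labelled with Rhodamine 123 and analysed by flow cytometry. Result is % alteration in mitochondrial membrane potential versus untreated control.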

Trypanosoma cruzi [16] = assay: Antitrypanosomal activity against Trypanosoma cruzi MHOM/Pe/2011/Arequipa DTU 5 trypamastigotes infected in Balb/c mouse assessed as reduction in splenomegaly at 100 mg/kg, po once daily for 5 consecutive days starting from day 75 post infection measured on day 127 post infection relative to control; type: functional; design: scale not given: the % may be the effect or the level left
Mus musculus [17] = assay: as §3, with “total bilirubin” for “alkaline phosphatase”, “10” for “75”; type: toxicity, organism-based; conditions: in vivo; how it was run: as §4
Superoxide dismutase = molecular target: T2, Superoxide dismutase (Trypanosoma cruzi (strain CL Brener), UniProt Q4DCQ3); assay: Inhibition of Trypanosoma cruzi MHOM/Pe/2011/Arequipa DTU 5 epimastigotes Fe-SOD by UV-Visible spectrophotometric method; how it was run: as §2
T2 sequence (Q4DCQ3 whole entry): T1 sequence (whole entry)

[18] = Selectivity index, ratio of IC50 for African green monkey Vero cells to IC50 for Trypanosoma cruzi MHOM/Pe/2011/Arequipa DTU 5 amastigotes infected in African green monkey Vero cells; type: toxicity; conditions: read-out: Ratio IC50; how it was run: as §1

COc1ccc(C(=O)CCN2CCN(c3ccc(Cl)cc3)CC2)cc1
selectivity ratio [1]: 40.9
inhibition [2]: 100%
Activity (Mus musculus [3]): < 10%
Activity (Mus musculus [4]): > 10%
Activity (Mus musculus [5]): < 10%
Activity (Trypanosoma cruzi [6]): 52%
Activity (Trypanosoma cruzi [7]): inactive
selectivity ratio [8]: 31.5
Activity (Mus musculus [9]): < 10%
Activity (Trypanosoma cruzi [10]): inactive
Activity (Trypanosoma cruzi [11]): Active
IC50 (Trypanosoma cruzi [12]): 7.3 µM
IC50 (Trypanosoma cruzi [13]): 9.5 µM
IC50 (Trypanosoma cruzi [14]): 3.4 µM
Activity (Trypanosoma cruzi [15]): 27.4%
Activity (Trypanosoma cruzi [16]): 68%
Activity (Mus musculus [17]): < 10%
IC50 (Superoxide dismutase): 6.5 µM
selectivity ratio [18]: 82.4

COc1ccc(C(=O)CCN2CCN(c3ccc(F)cc3)CC2)cc1
selectivity ratio [1]: 30.2
inhibition [2]: 100%
Activity (Mus musculus [3]): < 10%
Activity (Mus musculus [4]): > 10%
Activity (Mus musculus [5]): < 10%
Activity (Trypanosoma cruzi [6]): Active
Activity (Trypanosoma cruzi [7]): inactive
selectivity ratio [8]: 40.2
Activity (Mus musculus [9]): < 10%
Activity (Trypanosoma cruzi [10]): Active
Activity (Trypanosoma cruzi [11]): inactive
IC50 (Trypanosoma cruzi [12]): 1.8 µM
IC50 (Trypanosoma cruzi [13]): 1.4 µM
IC50 (Trypanosoma cruzi [14]): 1.1 µM
Activity (Trypanosoma cruzi [15]): 25.6%
Activity (Trypanosoma cruzi [16]): Active
Activity (Mus musculus [17]): < 10%
IC50 (Superoxide dismutase): 7.8 µM
selectivity ratio [18]: 88.7

O=C(Cn1ccnc1[N+](=O)[O-])NCc1ccccc1 [BENZNIDAZOLE]
IC50 (Trypanosoma cruzi [12]): 19.7 µM
IC50 (Trypanosoma cruzi [14]): 12.4 µM
Activity (Trypanosoma cruzi [15]): 35.4%

COc1ccc(C(=O)CCN2CCN(c3ccc([N+](=O)[O-])cc3)CC2)cc1
selectivity ratio [1]: 15.7
inhibition [2]: 100%
Activity (Mus musculus [3]): < 10%
Activity (Mus musculus [4]): > 10%
Activity (Mus musculus [5]): < 10%
Activity (Trypanosoma cruzi [6]): Active
Activity (Trypanosoma cruzi [7]): inactive
selectivity ratio [8]: 18.6
Activity (Mus musculus [9]): < 10%
Activity (Trypanosoma cruzi [10]): inactive
Activity (Trypanosoma cruzi [11]): inactive
IC50 (Trypanosoma cruzi [12]): 37.4 µM
IC50 (Trypanosoma cruzi [13]): 31.6 µM
IC50 (Trypanosoma cruzi [14]): 11.7 µM
Activity (Trypanosoma cruzi [15]): 76.3%
Activity (Trypanosoma cruzi [16]): Active
Activity (Mus musculus [17]): < 10%
IC50 (Superoxide dismutase): 5 µM
selectivity ratio [18]: 20
